Source: PubChem
Compounds with a hit are over-represented: about 2.4% of the library has one in this group of screens.
LANA-H2A inh: blocks KSHV LANA binding to histone H2A/H2B; cell-free LANA-H2A/H2B peptide, fluorescence polarization; inhibition, % (concentration not given with the values); hit rate 0.6% among 320,000; Q9QR71; in the data active = inhibition mostly above about 10%, no sharp cut-off; inactive = mostly below about 6.7%
MEX-5 binding: C. elegans MEX-5 TCR-2 RNA binding activity; Q9XUB2; MEX-5/FITC-TCR2 RNA binding, fluorescence polarization; active compounds read low; activity score (negative = inhibition of binding), % at 10 µM; hit rate 0.38% among 300,000;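 active = inhibition past about -25% in most replicates, and total fluorescence under double the plate's negative control median, limit read from the data; inconclusive = replicates evenly split on the limit, or fluorescence at least double controls; inactive = too little inhibition in most replicates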;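 also: 0% = DMSO and -100% = 5 µM competing unlabeled TCR2 RNA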
EBV gp42 block: inhibitors of Epstein-Barr virus glycoprotein 42; Fluorescence polarization binding assay, mP read-out; inhibition, % (tested at 21.74 µM); hit rate 0.42% among 220,000; Q1HVG2; in the data active = inhibition above about 50%
RanGTP-Impb inh: disruptors of Ran-importin-beta complex formation – biochemical, FRET, CFP-Ran, YFP-importin-beta, homogeneous, primary screen; inhibition, % (concentration not given with the values); cell-free CFP-Ran/YFP-importin-beta FRET ratio; hit rate 1.1% among 300,000;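 active = more than half of the replicate wells show a fall in the fluorescence ratio signal beyond about 16%, limit read from the data, passing the limit was not always enough; inconclusive = exactly half of the replicate wells pass the set limit; inactive = fewer than half of replicates pass the limit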;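 also: 0% = DMSO wells and 100% = Ran loaded with GDP instead of GTP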
Runt-SMMHC FRET: Runt domain-CBFb-SMMHC interaction inhibition. Q01196+Q13951. Cerulean-Runt/Venus-CBFb-SMMHC FRET ratio 530/480, 1 h. inhibition, % at 20 µM. hit rate 0.74% among 220,000. AID 1434;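 active = mean inhibition across duplicate retests at 20 µM reaching about 50%, limit read from the data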;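 also: 0% = DMSO wells and 100% = wells with excess untagged CBFb-SMMHC; inhibitors lower the FRET ratio by blocking Runt binding to CBFb-SMMHC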
Runt-CBFb FRET: blocks binding of human RUNX1 Runt domain to CBFb; Cerulean-Runt/Venus-CBFb FRET ratio 530/480, 1 h; inhibition, % at 20 µM; hit rate 0.46% among 220,000; Q01196+Q13951;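 active = inhibition over about 50% at 20 µM in the single-dose screen, limit read from the data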;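 also: 0% = DMSO wells and 100% = excess unlabeled CBFb competitor control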
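Assay system: Cerulean-tagged RUNX1 Runt domain (FRET donor) fusion protein / Amount: 100 nM each of Venus-CBFb and Cerulean-Runt domain / Medium: Tris buffer pH 7.5 with salts and BSA / Also added: Venus-CBFb 100 nM / Schedule: 1 h complex formation plus 1 h compound treatment, room temperature / Signal: FRET fluorescence / Read-out: loss of energy transfer signal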
Starred values were filed as active, the others as inactive; i = inactive; ? = inconclusive; . = no result given; ! = a repeat was not active.

SMILES	LANA-H2A inh	MEX-5 binding	EBV gp42 block	RanGTP-Impb inh	Runt-SMMHC FRET	Runt-CBFb FRET
CCCCCn1c(=N)c(S(=O)(=O)c2ccc(Cl)cc2)cc2c(=O)n3cccc(C)c3nc21	1.1	-2.1	.	67.3*	.	.
COc1ccccc1OCCn1cc(/C=C(\C#N)C(=O)NCc2ccco2)c2ccccc21	4.0	-1.8	-14.8	2.5	-7.9	0.3
Cc1cc(N2CCN(C3CCCC3)CC2)n2c(nc3ccccc32)c1C#N	-2.3	-0.3	-12.2	7.4	53.1*	31.7
CCc1cccc(C)c1NC(=O)CN1C(=O)NC(Cc2ccccc2)C1=O (stereo not drawn)	-7.0	3.8	1.7	-1.1	-2.7	-0.5
CCOC(=O)/C(C#N)=C/c1c(N2CCN(c3cccc(Cl)c3)CC2)nc2c(C)cccn2c1=O	.	-3.3	.	-9.6	.	.
COc1cc(/C=C(\C#N)c2nc3ccccc3[nH]2)c([N+](=O)[O-])cc1OCc1ccccc1	-0.3	-0.8	-26.8	8.6	82.9*	37.8
N#C/C(=C/c1ccncc1)c1nc2ccccc2s1	-1.2	1.3	2.5	84.0*	-39.8	-16.5
CCc1ccc2nc(NC(=O)c3ccc(N4C(=O)CCC4=O)cc3)sc2c1	-1.4	-1.1	-11.9	5.8	0.2	1.2
COC(=O)C1=COC(C)C2CN3CCc4c([nH]c5ccccc45)C3CC12 (stereo not drawn)	20.9	-18.3	19.2	122.3*	46.1	10.7
COc1ccc2nc(Cl)cc(Cl)c2c1	1.0	1.9	-23.6	0.2	-3.1	-0.4
O=[N+]([O-])c1ccc(O)c(N=Cc2sc3ccccc3c2O)c1	-4.8	.	48.1	38.0*	47.7	16.2
CC(C)CN(C(=O)COC(=O)COc1ccc2ccccc2c1)c1c(N)n(Cc2ccccc2)c(=O)[nH]c1=O	6.6	0.0	.	4.9	.	.
CC(=Nc1ccc(Br)cc1)c1sc2ccccc2c1O	1.7	-30.0*	20.0	49.1*	81.2	9.3
CCN(CC(=O)Nc1ccccc1C(F)(F)F)C(=O)c1oc2ccc(OC)cc2c1C	1.1	2.1	.	-1.0	.	.
O=C(C1=NN(c2ccccc2)C2C(=O)N(c3ccccc3)C(=O)C12)c1ccccc1 (stereo not drawn)	8.8	-36.8*	58.6*	-125.4	-159.2	-265.5
COCCN1Cc2cccc(C(=O)Nc3ccc(S(=O)(=O)N4CCCCCC4)cc3)c2C1=O	2.7	1.8	-4.1	-0.4	-6.0	-1.4
CC(C)Oc1ccccc1/C=N/n1nnnc1N	-4.2	0.3	.	-2.9	.	.
O=C(Nc1ccc(NC(=O)C2CC2)cc1)c1cccs1	1.2	-1.6	.	4.5	.	.
Cc1ccc(S(=O)(=O)/C(C#N)=C/c2c(N3CCN(C)CC3)nc3ccccn3c2=O)cc1	-0.6	-0.5	4.8	65.5*	10.0	6.6
COc1ccc(C2CC(=O)N3CN(Cc4ccco4)CSC3=C2C#N)cc1 (stereo not drawn)	8.4	-1.3	-6.5	3.7	24.9	29.2
COC(=O)c1ccc2c(=O)sc(N3CCC(C(N)=O)CC3)nc2c1	0.8	-1.6	85.2*	-0.9	24.0	17.8
Cc1cccc(S(=O)Cc2ccc(C(=O)N3CCOCC3)o2)c1 (stereo not drawn)	-4.2	-1.6	.	-1.9	.	.
Cc1ccc(C)c(OCc2cc(C(=O)N3CCN(c4ccccc4C)CC3C)no2)c1 (stereo not drawn)	0.5	2.9	.	2.2	.	.
Clc1ccsc1-c1csc(-c2cccnc2)n1	4.1	2.1	-7.8	37.5*	-3.7	-3.3
COc1cccc(NC(=O)NCc2ccccn2)c1	1.6	0.4	.	0.8	.	.
SMILES	LANA-H2A inh	MEX-5 binding	EBV gp42 block	RanGTP-Impb inh	Runt-SMMHC FRET	Runt-CBFb FRET
C=CC[C@H](CC(=O)N(CCO)Cc1ccccc1)C(=O)NC[C@@H](OC(=O)[C@@H](CC=C)Cc1ccc(F)cc1)c1ccccc1	1.9	.	.	.	.	.
COc1ccc(C(=O)N2C(=S)NC(=O)/C2=C\c2ccc(C)cc2)cc1	-3.1	-28.0*	-76.0	9.7	9.8	4.8
CCn1c(C)c(C(C)=O)c(N2CCN(c3ccc(OC)cc3)CC2)nc1=S	-6.2	-0.9	-4.1	83.8*	-38.7	8.7
CCc1ccccc1Oc1ccc(S(=O)(=O)N2CCN(C)CC2)cn1	-9.3	-0.5	.	5.0	.	.
CCCCN1C(=O)C2Cc3c([nH]c4ccccc34)CN2C1=S (stereo not drawn)	3.1	-27.9*	51.9*	-3.6	-11.7	2.8
COc1cc(Cc2cnc(N)nc2N)cc(OC)c1OC	16.3*!	-2.9	-4.0	-0.1	-6.7	0.2
COc1cc(C2CC(=O)c3c([nH]c(C(=O)OCCOC(C)C)c3C)C2)cc(OC)c1OC (stereo not drawn)	0.9	1.5	-14.8	3.3	0.6	-5.0
Cc1ccc(C)c(C(=O)Nc2ccncc2)c1	15.1	1.9	.	2.6	.	.
Cc1cccn2c(=O)c(/C=C(\C#N)S(=O)(=O)c3ccccc3)c(Oc3ccc(Cl)cc3)nc12	-4.2	-1.4	-19.0	26.9*	-85.8	-37.3
Cc1ccc2nc3c(cc(C(=O)NCc4ccco4)c(=N)n3C3CCCC3)c(=O)n2c1	7.0	-11.9	.	186.8*	.	.
N#CC1=C(N)SC(N)=C(C#N)C1c1ccc(C(F)(F)F)cc1	-19.3	-0.4	-33.9	23.9*	40.8	37.6
O=C(O)c1c2c(nc3ccccc13)/C(=C/c1ccc(O)cc1)CC2	-3.2	-29.5*	1.3	-9.9	86.3*	20.3
COc1ccc(C2C3=C(CC(C)(C)CC3=O)Nc3c2c(=O)n(C)c(=O)n3C)cc1OC (stereo not drawn)	0.0	-1.4	-4.3	5.0	107.0*	63.3*
COc1ccc(N/C(=C(/C(Cl)=C(Cl)Cl)[N+](=O)[O-])n2nnc3ccccc32)cc1	2.7	-42.4*	15.1	-40.2	-47.9	-9.6
CN(c1ccccc1)S(=O)(=O)c1ccc(Cl)c(C(=O)NCC(c2ccco2)N2CCCC2)c1 (stereo not drawn)	1.8	.	.	.	.	.
CC(=O)Nc1ccc(N=Cc2nc(-c3ccc(C)cc3)oc2O)cc1	1.3	-31.1*	12.4	-3.2	-26.5	-218.5
COc1ccc(C2c3sc(=O)[nH]c3SC3C4CCC(C4)C23)cc1 (stereo not drawn)	-3.1	0.3	-7.7	5.2	3.6	13.6
N#Cc1ccccc1NC(=O)CSc1nnc(-c2ccncc2)o1	13.3*	0.8	1.9	0.4	-7.5	-1.8
CCN(C[C@H]1N[C@@](Cc2ccccc2)(C(=O)OC)[C@H]2C(=O)N(C)C(=O)[C@@H]12)C(=O)COC	-147.3	.	.	.	.	.
CC1(C)CC(NNCCC#N)=CC(=[N+]2CCCC2)C1	-3.6	8.4	-33.6	18.5*	1.7	3.1
COc1cccc(Cn2c(N)c(C#N)c3nc4ccccc4nc32)c1OC	0.2	-4.5	-21.6	9.0	21.8	36.6
Cc1cccc(Cc2ncc(C(F)(F)F)cc2Cl)c1	0.1	0.3	.	-2.3	.	.
